GPR7 antag: GPR7 receptor antagonists, primary screen, cell-based, fluorescence, single concentration; Neuropeptides B/W receptor type 1 (Homo sapiens), P48145; inhibition, % at 4.4 µM; GPR7-expressing cells, fluorescence antagonist assay; 290,000 compounds, 1.1% hits; in the data active = inhibition above about 16%, passing the limit was not always enough;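 also: cells stimulated with the agonist NPW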
OX1R antag-1: antagonists of human orexin 1 receptor (OX1R) | Orexin/Hypocretin receptor type 1 (Homo sapiens), O43613 | OX1R-expressing cells, FRET antagonist read-out | inhibition, % at 6.6 µM | 330,000 compounds, 1.8% hits; in the data active = inhibition mostly above about 38%, no sharp cut-off; inactive = mostly below about 40%
Target sequence (O43613 whole entry, looked up): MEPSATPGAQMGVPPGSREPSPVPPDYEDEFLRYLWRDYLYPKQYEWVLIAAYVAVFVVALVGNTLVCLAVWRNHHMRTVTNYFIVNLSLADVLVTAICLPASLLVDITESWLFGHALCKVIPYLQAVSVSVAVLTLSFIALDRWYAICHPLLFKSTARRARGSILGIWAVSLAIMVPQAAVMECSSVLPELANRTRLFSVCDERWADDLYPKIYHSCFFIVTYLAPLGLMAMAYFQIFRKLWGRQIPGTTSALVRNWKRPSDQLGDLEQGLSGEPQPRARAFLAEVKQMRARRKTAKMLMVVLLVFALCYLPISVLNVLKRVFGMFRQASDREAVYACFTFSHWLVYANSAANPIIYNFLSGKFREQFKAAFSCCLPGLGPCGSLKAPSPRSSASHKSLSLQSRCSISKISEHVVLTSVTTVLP
OX1R antag-2: OX1R (HCRTR1) antagonists, primary screen, fluorescence, CHO/OX1R cells, Fluo-8 calcium, orexin A; Orexin/Hypocretin receptor type 1 (Homo sapiens), O43613; Fluo-8 calcium fluorescence; inhibition, % at 5 µM; 330,000 compounds, 0.43% hits; AID 434989, 2010;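 active = inhibition above its plate's threshold, mean inhibition of all tested compounds on the plate plus 3 SD, cut at about 37% in these data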
CHO parental Ca: ATP-evoked calcium signal inhibitors, parental CHO, primary screen, counter-screen for OX1R antagonist project, cell-based, fluorescence, Fluo-8 calcium dye | parental CHO-K1, ATP-induced calcium, Fluo-8 fluorescence | inhibition, % at 5.6 µM | 330,000 compounds, 0.63% hits | AID 463079, 2010;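 active = inhibition above that plate's mean sample inhibition plus 3 SD, cut at about 26% in these data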
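Test system: untransfected parental CHO cell line. Compound: one dose, 5.6 µM nominal. Detection: intracellular calcium via Fluo-8 no-wash fluorescent dye. Measure: % inhibition. Benchmarks: ATP-challenged DMSO wells low, unchallenged DMSO wells high.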
MPTP inh: mitochondrial permeability transition pore inhibitors, primary screen, biochemical, isolated mouse mitochondria, absorbance; Ca2+ swelling absorbance, 30 min; inhibition, % at 10 µM; 360,000 compounds, 1.4% hits; AID 602449, 2012;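 active = inhibition of 50% or more, scaled per plate between neutral and stimulator controls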
Rh123 counter: fluorescence retest of MPTP screen hits in isolated mitochondria, single concentration | membrane potential, Rhodamine 123 fluorescence | inhibition, % at 10 µM | 5,000 compounds, 78% hits | shares compounds with MPTP inh; in the data active = inhibition above about 22%
MPTP abs DR: mitochondrial permeability transition pore inhibitors, dose response, biochemical, absorbance, uHTS hits. shares compounds with MPTP inh. 780 compounds, 58% hits. IC50, µM. isolated mitochondria swelling. AID 651561, 2012; in the data active = IC50 below about 20 µM
MPTP cs DR: fluorescent counter-screen in isolated mitochondria, dose response, counter-screen for MPTP inhibitor project, biochemical, fluorescence, uHTS hits. 780 compounds, 49% hits. isolated mitochondria counterscreen, fluorescence read-out. shares compounds with MPTP inh. IC50, µM; in the data active = IC50 below about 80 µM
A number is an active result; ! = repeats disagree. Compounds with a hit are over-represented: about 3.8% of the library has one in this group of screens.

For COc1ccc(OC)c(NC(=O)Nc2ccc(Cl)cc2)c1 the results were GPR7 antag inactive, OX1R antag-1 inactive, OX1R antag-2 inactive, CHO parental Ca inactive, MPTP inh 91 and Rh123 counter 69.
S=C(NCc1cccnc1)Nc1cc(Cl)cc(Cl)c1 was read as GPR7 antag inactive, OX1R antag-1 inactive, OX1R antag-2 inactive, CHO parental Ca inactive, MPTP inh 82.1 and Rh123 counter 82.5.
For CN(C)CC(O)c1ccc(C=Cc2ccc(Cl)cc2)cc1 (configuration not stated) the results were MPTP inh 96.8, Rh123 counter inactive, MPTP abs DR 17.2 and MPTP cs DR inactive.
`O=C(Nc1ccc(N2CCOCC2)cc1)Nc1ccc(Cl)c(Cl)c1` gave GPR7 antag inactive, OX1R antag-1 inactive, OX1R antag-2 45, CHO parental Ca 51, MPTP inh 93 and Rh123 counter 80.
Screening CS(=O)(=O)N(CC(=O)Nc1ccccc1C(=O)N1CCCC1)c1ccc2c(c1)OCO2 returned GPR7 antag inactive, OX1R antag-1 inactive, OX1R antag-2 inactive, CHO parental Ca inactive and MPTP inh inactive.
For Cc1ccccc1-c1nc2cc(NC(=O)C3CC3)ccc2o1 the results were GPR7 antag inactive, OX1R antag-1 inactive, OX1R antag-2 inactive, CHO parental Ca inactive and MPTP inh inactive.
CCOC(=O)C1(Cc2cccc(OC)c2)CCN(Cc2ccc(C)s2)CC1 was read as GPR7 antag inactive, OX1R antag-1 inactive, OX1R antag-2 inactive, CHO parental Ca inactive, MPTP inh 97 and Rh123 counter 85.
Screening COc1cc(NC(=O)c2cc(-c3cccc(O)c3)on2)cc(OC)c1OC returned GPR7 antag inactive, OX1R antag-1 38, OX1R antag-2 inactive, CHO parental Ca inactive, MPTP inh 110, Rh123 counter inactive, MPTP abs DR 2.6 and MPTP cs DR inactive.
`O=C(Nc1ccc(Oc2ccccc2)cc1)C1CCN(c2c3c(nc4ncnn24)CCC3)CC1` gave GPR7 antag inactive, OX1R antag-1 inactive, OX1R antag-2 36, CHO parental Ca 49, MPTP inh 67 and Rh123 counter 76.
Screening c1ccc(OCCCCn2cnc3ccccc32)cc1 returned GPR7 antag inactive, OX1R antag-1 inactive, OX1R antag-2 inactive, CHO parental Ca inactive and MPTP inh inactive.
CCOC(=O)C1(CCOc2ccccc2)CCN(Cc2ccc(OC)cc2)CC1 was read as GPR7 antag inactive, OX1R antag-1 inactive, OX1R antag-2 inactive, CHO parental Ca inactive, MPTP inh 87 and Rh123 counter 36.
`CCCCn1c(N)c(N(CC(C)C)C(=O)CCNC(=O)c2ccc([N+](=O)[O-])cc2)c(=O)[nH]c1=O` gave MPTP inh inactive.
`CC(C)(C)C1CCC(C(=O)OCC(=O)c2ccc[nH]2)CC1` (configuration not stated) gave GPR7 antag inactive, OX1R antag-1 inactive, OX1R antag-2 inactive, CHO parental Ca inactive and MPTP inh inactive.
`Fc1ccc(-[n+]2nc(Nc3ccccc3)sc2-c2c3ccccc3cc3ccccc23)cc1` gave GPR7 antag inactive, OX1R antag-1 inactive, OX1R antag-2 inactive, CHO parental Ca inactive, MPTP inh 92 and Rh123 counter 111.
`Cc1ccc(NC2=C(Cl)C(=O)OC2OC(=O)c2ccccc2)c(C)c1` (configuration not stated) gave GPR7 antag inactive, OX1R antag-1 inactive, OX1R antag-2 inactive, CHO parental Ca inactive and MPTP inh inactive.
`CCC(c1nnnn1-c1ccc2c(c1)OCCO2)N1CCN(c2ncccc2C(F)(F)F)CC1` (configuration not stated) gave MPTP inh inactive.
COc1ccc(Nc2ccnc(Nc3ccc(OC)cc3)n2)cc1 was read as GPR7 antag inactive, OX1R antag-1 inactive, OX1R antag-2 inactive, CHO parental Ca inactive, MPTP inh 78, Rh123 counter inactive, MPTP abs DR 11 and MPTP cs DR 35.
Screening O=C(Nc1cccc(C(F)(F)F)c1)C(Sc1ncnc2ccccc12)c1ccccc1 (configuration not stated) returned GPR7 antag inactive, OX1R antag-1 inactive, OX1R antag-2 inactive, CHO parental Ca inactive, MPTP inh 60.2 and Rh123 counter 68.1.
Screening COc1ccc(NC(=O)Nc2cc(C)ccc2OC)cc1 returned GPR7 antag inactive, OX1R antag-1 inactive, OX1R antag-2 inactive, CHO parental Ca inactive and MPTP inh inactive.
Screening COCCN1CCCC(CNCc2cn(C)nc2-c2ccc(Oc3ccccc3)cc2)C1 (configuration not stated) returned GPR7 antag inactive, OX1R antag-1 inactive, OX1R antag-2 inactive, CHO parental Ca inactive, MPTP inh 90.7, Rh123 counter inactive, MPTP abs DR 4.75 and MPTP cs DR inactive.
`CSc1ccc(S(=O)(=O)N2CCC(C(=O)NCCN3CCOCC3)CC2)cc1` gave GPR7 antag inactive, OX1R antag-1 inactive, OX1R antag-2 inactive, CHO parental Ca inactive and MPTP inh inactive.
`COc1ccc(C(=O)C(CN2CCCC2)c2ccccc2)cc1` (configuration not stated) gave GPR7 antag inactive, OX1R antag-1 inactive, OX1R antag-2 inactive, CHO parental Ca inactive and MPTP inh inactive.
Cc1ccc(CNc2ncnc3cc(Cl)ccc23)cc1 was read as GPR7 antag inactive, OX1R antag-1 inactive, OX1R antag-2 inactive, CHO parental Ca 35, MPTP inh 87 and Rh123 counter 76.
`COC(=O)[C@]1(C)N[C@H](CN(C)C(=O)NC(C)C)[C@@H]2C(=O)N(C)C(=O)[C@@H]21` gave OX1R antag-1 inactive, OX1R antag-2 inactive, CHO parental Ca inactive and MPTP inh inactive.
`CCCCCc1nc2sc3c(c2c(=O)n1NC(=O)c1ccc([N+](=O)[O-])cc1)CC(C)(C)OC3` gave GPR7 antag inactive, OX1R antag-1 53, OX1R antag-2 inactive, CHO parental Ca inactive, MPTP inh 90 and Rh123 counter 76.

Source: PubChem
